# From PubChem BioAssay AID2152 (The Scripps Research Institute Molecular Screening Center, 2009)
# The campaign covered roughly 2,300 compounds. About 25 (1%) were called active.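 Rule for the calls: active = mean inhibition over three replicate wells above the hit threshold derived in the earlier primary screen (cut at about 45% in these data); inactive = the rest.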 The list comes from a sample in which actives are over-represented; it also holds similar structures and randomly drawn compounds.
# System: Hepatitis C virus core protein (core106 dimerization)
# Assay: inhibitors of HCV core protein dimerization, confirmation, biochemical, TR-FRET, triplicate (AID 2152);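 note: 0% = DMSO wells and 100% = unlabelled core106 competitor control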
# Conditions: TR-FRET GST-/Flag-core106 dimerization, HTRF; at 5 µM; active compounds read high
# In short: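 Test system: GST- and Flag-tagged HCV core106 peptides, dimerization via antibody TR-FRET / Amount: 17 nM Flag- plus 13.5 nM GST-core106 / Probe or stimulus: Eu(K)-anti-GST plus XL665-anti-FLAG antibodies / Compound dosing: one 5 µM dose, 0.5% DMSO / Times: 4 h incubation, 22.5 °C / Technique: TR-FRET, 340 nm excitation, 671/617 nm emission / Evaluation: percent inhibition from emission ratio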
row,SMILES,inhibition
1,COc1ccccc1C(=O)Nc1ccc2c(c1)CC1(C(=O)N(C)C(=O)N(C)C1=O)C1CCCN21 (stereo not given),7.78% (inactive)
2,CN1C(=O)/C(=C/c2cccn2-c2ccc3ccccc3c2)C(=O)NC1=S,9.68% (inactive)
3,CCOc1cccc(N2C(=O)/C(=C/c3ccco3)C(=O)NC2=S)c1,10.6% (inactive)
4,COC(=O)[C@@H]1[C@@H](C(=O)OC)C2(c3ccccc3-c3ccccc32)N(c2ccc(Cl)cc2)N1C#N,8.69% (inactive)
5,Cc1ccccc1-n1c(CNc2ccccc2)nc2ccccc2c1=O,-1.12% (inactive)
6,Cc1ccc(N2C(=O)/C(=C/c3ccc(CN(CCC#N)S(C)(=O)=O)o3)C(=O)NC2=S)cc1C,-8.42% (inactive)
7,O=C1NC(=O)N(Cc2ccc(F)cc2)C(=O)/C1=C\c1ccc(N2CCCC2)cc1,4.49% (inactive)
8,Cn1cccc1/C=C1/C(=O)NC(=S)N(Cc2ccc(F)cc2)C1=O,64.5% (active)
9,Cc1ccccc1N1C(=O)/C(=C/c2ccco2)C(=O)NC1=S,66.3% (active)
10,CCN1C(=O)/C(=C/c2ccc3c(c2)CCN3CCCCl)C(=O)NC1=S,15.4% (inactive)
